According to PMC8268672 (Bioorganic Chemistry, 2021):
≈ marks a conversion by molar mass, not a printed value. Where two headings read alike, the source gives them in different places.

Legend:
[1] = tested on: Madin Darby canine kidney (MDCK) cells; conditions: dog
[2] = tested on: Lactobacillus casei (NCIM-2651); test: Agar disk diffusion, inhibition zone; format: cell-based; conditions: 100 µg/8 mm disc, triplicate, mean ± SD
[3] = tested on: Sindbis virus; test: CPE reduction assay in Vero cells; format: cell-based; conditions: read-out: Antiviral EC50, Sindbis virus
[4] = tested on: Salmonella typhimurium (NCIM-2501); test: Agar disk diffusion, inhibition zone; format: cell-based; conditions: 100 µg/8 mm disc, triplicate, mean ± SD
[5] = tested on: Escherichia coli (ATCC 8739); test: MIC, broth microdilution; format: cell-based; conditions: ATCC8739, read-out: Minimum inhibitory concentration (MIC), EC
Outline: (§1)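 Broth microdilution per CLSI in Mueller-Hinton broth, using two-fold serial dilutions of test compound and reference drugs from 512 to 0.25. Bacterial broth cultures were grown 2-6 h to 0.5 McFarland turbidity, then diluted with sterile solution to the final inoculum. MIC is reported in µg/mL.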

[6] = tested on: Candida albicans (NCIM 2087); test: Agar disk diffusion, inhibition zone; format: cell-based; conditions: 100 µg/8 mm disc, triplicate, mean ± SD
[7] = tested on: Streptococcus pneumonia (ATCC 49619); test: Agar disk diffusion, inhibition zone; format: cell-based; conditions: 100 µg/8 mm disc, triplicate, mean ± SD
[8] = tested on: Cryptococcus neoformans (ATCC 9011); test: MIC, broth microdilution; format: cell-based; conditions: ATCC9011, read-out: Minimum inhibitory concentration (MIC), CN
Outline: (§2)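 Antifungal MICs by CLSI broth microdilution in Sabouraud liquid medium. Test compounds and standard drugs are serially diluted two-fold from 512 to 0.25. The fungal broth culture is grown 24 h at 35 °C to a 0.5 McFarland turbidity, then adjusted with sterile solution to the final inoculum.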

[9] = tested on: Coxsackie virus B4; test: CPE reduction assay in Vero cells; format: cell-based; conditions: Enterovirus B, read-out: Antiviral EC50, Coxsackie virus B4
[10] = tested on: Escherichia coli (ATCC 8739); test: Agar disk diffusion, inhibition zone; format: cell-based; conditions: 100 µg/8 mm disc, triplicate, mean ± SD
Outline: (§3)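 Agar disk diffusion on Mueller-Hinton agar plates seeded with a standard bacterial suspension. Test compound stock in DMSO, diluted with distilled water; 8 mm sterile filter-paper discs soaked in the solution. Ampicillin was the reference. Plates incubated at 35 °C for 24 h, in triplicate. Read-out is the average inhibition-zone diameter (mm) around each disc.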

[11] = tested on: Pseudomonas aeruginosa (MCCB 0035); test: MIC, broth microdilution; format: cell-based; conditions: read-out: Minimum inhibitory concentration (MIC), PA
Outline: as §1

[12] = tested on: Influenza A/H3N2 A/HK/7/87; test: CPE reduction assay in MDCK cells; format: cell-based; conditions: Influenza A virus
[13] = tested on: Aspergillus niger (NCIM 2191); test: Agar disk diffusion, inhibition zone; format: cell-based; conditions: 100 µg/8 mm disc, triplicate, mean ± SD
Outline: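 For the fungal strain, discs soaked in test compound solution (DMSO stock diluted with distilled water) sat on seeded Mueller-Hinton agar. Clotrimazole was the reference. Incubation ran 48 h at 35 °C, in triplicate. Zone of growth inhibition recorded in mm as the mean diameter around each disc.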

[14] = tested on: Vero cells; conditions: Vero cell cultures; microscopically detectable alteration of normal cell morphology
[15] = tested on: Punta Toro virus; test: CPE reduction assay in Vero cells; format: cell-based; conditions: read-out: Antiviral EC50, Punta Toro virus
[16] = tested on: Bacillus cereus (NCIM-2458); test: MIC, broth microdilution; format: cell-based; conditions: NCIM2458, read-out: Minimum inhibitory concentration (MIC), BC
Outline: as §1

[17] = tested on: Yellow Fever virus; test: microbe, parasite or virus in culture; format: cell-based; conditions: Yellow fever virus, Vero, read-out: Antiviral EC50, Yellow Fever virus
[18] = tested on: Pseudomonas aeruginosa (MCCB 0035); test: Agar disk diffusion, inhibition zone; format: cell-based; conditions: 100 µg/8 mm disc, triplicate, mean ± SD
[19] = tested on: Staphylococcus aureus (ATCC 29213); test: Agar disk diffusion, inhibition zone; format: cell-based; conditions: 100 µg/8 mm disc, triplicate, mean ± SD
Outline: as §3

[20] = tested on: Reovirus-1; test: CPE reduction assay in Vero cells; format: cell-based; conditions: read-out: Antiviral EC50, Reovirus-1
[21] = tested on: MT4 cells; conditions: MT4 cell cultures; colorimetric MTT cell viability assay
[22] = tested on: Aspergillus fumigatus (NCIM 2081); test: MIC, broth microdilution; format: cell-based; conditions: NCIM2081, read-out: Minimum inhibitory concentration (MIC), AF
Outline: as §2

[23] = tested on: Aspergillus niger (NCIM 2191); test: MIC, broth microdilution; format: cell-based; conditions: NCIM2191, read-out: Minimum inhibitory concentration (MIC), AN
Outline: as §2

[24] = tested on: Para-influenza-3 virus; test: CPE reduction assay in Vero cells; format: cell-based, Parainfluenza-3 virus; conditions: Vero, read-out: Antiviral EC50, Para-influenza-3 virus
[25] = tested on: Bacillus cereus (NCIM-2458); test: Agar disk diffusion, inhibition zone; format: cell-based; conditions: 100 µg/8 mm disc, triplicate, mean ± SD
[26] = tested on: Aspergillus fumigatus (NCIM 2081); test: Agar disk diffusion, inhibition zone; format: cell-based; conditions: 100 µg/8 mm disc, triplicate, mean ± SD
[27] = tested on: Staphylococcus aureus (ATCC 29213); test: MIC, broth microdilution; format: cell-based; conditions: ATCC29213, read-out: Minimum inhibitory concentration (MIC), SA
Outline: (§4)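 Antibacterial MICs by CLSI broth microdilution in Mueller-Hinton broth. Test compounds and standard drugs are serially diluted two-fold from 512 to 0.25. The bacterial broth culture is grown 2-6 h to a 0.5 McFarland turbidity, then adjusted with sterile solution to the final inoculum.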

[28] = tested on: Vaccinia virus; test: microbe, parasite or virus in culture; format: cell-based; conditions: Orthopoxvirus vaccinia, HEL, read-out: Antiviral EC50, Vaccinia virus
[29] = tested on: Candida albicans (NCIM 2087); test: MIC, broth microdilution; format: cell-based; conditions: NCIM2087, read-out: Minimum inhibitory concentration (MIC), CA
Outline: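 CLSI broth microdilution in Sabouraud liquid medium, with test compound two-fold serially diluted from 512 to 0.25. Fungal broth culture grown 24 h at 35 °C to 0.5 McFarland turbidity, then adjusted with sterile solution to a final […] inoculum. MIC expressed in µg/mL.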

[30] = tested on: Adeno virus-2; test: CPE reduction assay in HEL cells; format: cell-based; conditions: read-out: Antiviral EC50, Adeno virus-2
[31] = tested on: Influenza A/H1N1 A/Ned/378/05; test: CPE reduction assay in MDCK cells; format: cell-based; conditions: Influenza A virus
[32] = tested on: Influenza B B/Ned/537/05; test: CPE reduction assay in MDCK cells; format: cell-based; conditions: Influenza B virus, read-out: Antiviral EC50, Influenza B B/Ned/537/05, MTS
[33] = tested on: Human embryonic lung (HEL) cells; conditions: HEL cell cultures; microscopically detectable alteration of normal cell morphology
[34] = tested on: Klebsiella aerogenes (NCIM-2098); test: Agar disk diffusion, inhibition zone; format: cell-based; conditions: 100 µg/8 mm disc, triplicate, mean ± SD
[35] = tested on: Human Coronavirus (229E); test: CPE reduction assay in HEL cells; format: cell-based; conditions: read-out: Antiviral EC50, Human Coronavirus (229E)
[36] = tested on: Klebsiella aerogenes (NCIM-2098); test: MIC, broth microdilution; format: cell-based; conditions: NCIM2098, read-out: Minimum inhibitory concentration (MIC), KA
Outline: as §4

[37] = tested on: Cryptococcus neoformans (ATCC 9011); test: Agar disk diffusion, inhibition zone; format: cell-based; conditions: 100 µg/8 mm disc, triplicate, mean ± SD
[38] = read-out: Antiviral EC50, Influenza A/H3N2 A/HK/7/87, MTS
[39] = read-out: Antiviral EC50, Influenza A/H3N2 A/HK/7/87, visual CPE score
[40] = read-out: Antiviral EC50, Influenza A/H1N1 A/Ned/378/05, MTS
[41] = read-out: Antiviral EC50, Influenza A/H1N1 A/Ned/378/05, visual CPE score

Row | SMILES | Cytotoxicity, Minimum cytotoxic conc. [1] | Diameter of growth inhibition zone, LC [2] | EC50 [3] | Diameter of growth inhibition zone, ST [4] | MIC [5] | Diameter of growth inhibition zone, CA [6] | Diameter of growth inhibition zone, SP [7] | MIC [8] | EC50 [9] | Diameter of growth inhibition zone, EC [10] | MIC [11] | EC50 [12, 38] | EC50 [12, 39] | Diameter of growth inhibition zone, AN [13] | Minimum cytotoxic conc. [14] | EC50 [15] | MIC [16] | EC50 [17] | Diameter of growth inhibition zone, PA [18] | EC50 [20] | further results
1 | Cc1ccc(S(=O)(=O)N2C(=O)CSC2c2ccc([N+](=O)[O-])cc2)cc1 (centres unmarked) [5q, 3-[(4-Methylphenyl)sulfonyl]-2-(4-nitrophenyl)-1,3-thiazolidin-4-one] | >100 µM | 14 ± 0.4 mm | > 100 µM | 10 ± 1.1 mm | 16 µg/mL (≈ 42.3 µM) | 23 ± 1.2 mm | 10 ± 0.45 mm | 2 µg/mL (≈ 5.28 µM) | > 100 µM | 17 ± 1.2 mm | 32 µg/mL (≈ 84.6 µM) | > 100 µM | > 100 µM | 22 ± 0.46 mm | >100 µM | > 100 µM | 32 µg/mL (≈ 84.6 µM) | > 100 µM | 18 ± 1.2 mm | > 100 µM | Diameter of growth inhibition zone, SA [19]: 18 ± 1.2 mm; Minimum cytotoxic conc. [21]: >125 µM; MIC [22]: 4 µg/mL (≈ 10.6 µM); MIC [23]: 4 µg/mL (≈ 10.6 µM); EC50 [24]: > 100 µM; Diameter of growth inhibition zone, BC [25]: 12 ± 0.6 mm; Diameter of growth inhibition zone, AF [26]: 21 ± 0.63 mm; MIC [27]: 32 µg/mL (≈ 84.6 µM); EC50 [28]: > 100 µM; MIC [29]: 4 µg/mL (≈ 10.6 µM); EC50 [30]: > 100 µM; EC50 [31, 40]: > 100 µM; EC50 [31, 41]: > 100 µM; EC50 [32]: > 100 µM; Minimum cytotoxic conc. [33]: >100 µM; Diameter of growth inhibition zone, KA [34]: 12 ± 0.4 mm; EC50 [35]: > 100 µM; MIC [36]: 32 µg/mL (≈ 84.6 µM); Diameter of growth inhibition zone, CN [37]: 19 ± 1.3 mm
2 | Cc1ccc(S(=O)(=O)N2C(=O)CSC2c2ccccc2F)cc1 (centres unmarked) [5h, 2-(2-Fluorophenyl)-3-[(4-methylphenyl)sulfonyl]-1,3-thiazolidin-4-one] | >100 µM | 19 ± 1.2 mm | > 100 µM | 14 ± 1.3 mm | 4 µg/mL (≈ 11.4 µM) | 15 ± 0.56 mm | 10 ± 1.7 mm | 8 µg/mL (≈ 22.8 µM) | > 100 µM | 23.8 ± 0.9 mm | 8 µg/mL (≈ 22.8 µM) | > 100 µM | > 100 µM | 12 ± 0.66 mm | >100 µM | > 100 µM | 16 µg/mL (≈ 45.5 µM) | > 100 µM | 20 ± 0.6 mm | > 100 µM | Diameter of growth inhibition zone, SA [19]: 19 ± 1.1 mm; Minimum cytotoxic conc. [21]: 111 µM; MIC [22]: 16 µg/mL (≈ 45.5 µM); MIC [23]: 32 µg/mL (≈ 91.1 µM); EC50 [24]: > 100 µM; Diameter of growth inhibition zone, BC [25]: 14 ± 0.62 mm; Diameter of growth inhibition zone, AF [26]: 15 ± 1.2 mm; MIC [27]: 8 µg/mL (≈ 22.8 µM); EC50 [28]: > 100 µM; MIC [29]: 32 µg/mL (≈ 91.1 µM); EC50 [30]: > 100 µM; EC50 [31, 40]: > 100 µM; EC50 [31, 41]: > 100 µM; EC50 [32]: > 100 µM; Minimum cytotoxic conc. [33]: >100 µM; Diameter of growth inhibition zone, KA [34]: 10 ± 0.5 mm; EC50 [35]: > 100 µM; MIC [36]: 64 µg/mL (≈ 182 µM); Diameter of growth inhibition zone, CN [37]: 19 ± 1.1 mm
3 | Cc1ccc(S(=O)(=O)N2C(=O)CSC2c2ccc(C(C)C)cc2)cc1 (centres unmarked) [5n, 3-[(4-Methylphenyl)sulfonyl]-2-[4-(propan-2-yl)phenyl]-1,3-thiazolidin-4-one] | >100 µM | 07 ± 0.30 mm | > 100 µM | 07 ± 1.5 mm | > 256 µg/mL | 9 ± 1.5 mm | 07 ± 0.6 mm | > 512 µg/mL | > 100 µM | 08 ± 0.65 mm | > 256 µg/mL | > 100 µM | > 100 µM | 10 ± 1.2 mm | >100 µM | > 100 µM | > 256 µg/mL | > 100 µM | 8.5 ± 1.5 mm | > 100 µM | Minimum cytotoxic conc. [21]: >125 µM; MIC [22]: > 512 µg/mL; MIC [23]: > 256 µg/mL; EC50 [24]: > 100 µM; Diameter of growth inhibition zone, BC [25]: 07 ± 0.1 mm; Diameter of growth inhibition zone, AF [26]: 9.5 ± 0.9 mm; MIC [27]: > 256 µg/mL; EC50 [28]: > 100 µM; MIC [29]: > 256 µg/mL; EC50 [30]: > 100 µM; EC50 [31, 40]: > 100 µM; EC50 [31, 41]: > 100 µM; EC50 [32]: > 100 µM; Minimum cytotoxic conc. [33]: >100 µM; Diameter of growth inhibition zone, KA [34]: 07 ± 0.7 mm; EC50 [35]: > 100 µM; MIC [36]: > 256 µg/mL; Diameter of growth inhibition zone, CN [37]: 5 ± 0.3 mm
